In PubChem BioAssay:
Activity calls are given as the source filed them.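 The calls were made as follows, unless noted: active = viability at or below 10% of carrier control in both of two separate runs; inconclusive = viability at or below 10% in only one of the two runs; inactive = the rest.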

Experiments:
[1] = Her2 expression decrease, cell viability multiplex – SKBR3 breast tumor cells, AlphaScreen, ATP viability, primary screen (AID 461;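 active = Her2 level under about 52% in both replicate screens, with viability over 70% of control, limit read from the data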;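 as to Her2 level: lower value means less Her2 protein in the cells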;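 as to viability: percent of carrier control wells set as 100% viability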); conditions: SKBR3 Her2 protein level, 18-24 h, measured here: SKBR3 viability, ATP luminescence, at 10 µM
[2] = target: Receptor tyrosine-protein kinase erbB-2 (Homo sapiens) (UniProt P04626); test: as above; conditions: 18-24 h, at 10 µM, stronger effect = lower value
Chain of Receptor tyrosine-protein kinase erbB-2 (Homo sapiens) (P04626 whole entry, looked up): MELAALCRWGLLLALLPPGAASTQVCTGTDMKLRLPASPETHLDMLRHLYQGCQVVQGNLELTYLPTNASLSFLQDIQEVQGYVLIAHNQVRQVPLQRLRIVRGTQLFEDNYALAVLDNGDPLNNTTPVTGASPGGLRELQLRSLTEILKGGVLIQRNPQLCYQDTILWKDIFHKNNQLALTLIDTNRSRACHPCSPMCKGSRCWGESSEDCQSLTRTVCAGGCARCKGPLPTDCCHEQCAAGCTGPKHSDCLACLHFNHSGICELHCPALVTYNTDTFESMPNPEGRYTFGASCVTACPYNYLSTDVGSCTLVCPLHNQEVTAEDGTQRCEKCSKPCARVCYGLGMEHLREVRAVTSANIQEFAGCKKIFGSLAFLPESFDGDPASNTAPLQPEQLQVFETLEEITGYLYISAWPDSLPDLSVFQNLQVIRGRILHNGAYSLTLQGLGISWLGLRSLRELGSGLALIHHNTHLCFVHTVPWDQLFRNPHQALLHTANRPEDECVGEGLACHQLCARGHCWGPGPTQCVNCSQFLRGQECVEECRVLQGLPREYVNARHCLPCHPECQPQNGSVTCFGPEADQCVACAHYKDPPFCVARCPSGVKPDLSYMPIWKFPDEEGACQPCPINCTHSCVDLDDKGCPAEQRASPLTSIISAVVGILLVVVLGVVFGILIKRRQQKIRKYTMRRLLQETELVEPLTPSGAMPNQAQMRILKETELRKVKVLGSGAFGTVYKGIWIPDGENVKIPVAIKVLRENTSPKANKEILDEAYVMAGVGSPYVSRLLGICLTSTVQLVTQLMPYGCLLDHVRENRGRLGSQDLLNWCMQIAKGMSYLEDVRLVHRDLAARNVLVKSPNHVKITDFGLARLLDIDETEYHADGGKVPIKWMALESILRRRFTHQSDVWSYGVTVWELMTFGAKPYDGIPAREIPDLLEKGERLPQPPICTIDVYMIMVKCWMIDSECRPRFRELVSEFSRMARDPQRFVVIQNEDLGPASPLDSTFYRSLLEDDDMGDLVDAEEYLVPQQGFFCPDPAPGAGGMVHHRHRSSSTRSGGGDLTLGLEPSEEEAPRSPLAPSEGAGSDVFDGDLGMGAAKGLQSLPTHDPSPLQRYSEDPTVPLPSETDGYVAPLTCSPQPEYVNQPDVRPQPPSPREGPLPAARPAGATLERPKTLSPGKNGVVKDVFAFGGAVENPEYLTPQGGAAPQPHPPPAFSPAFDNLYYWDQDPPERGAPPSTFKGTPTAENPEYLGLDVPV

[3] = reduced viability of SK-BR-3 breast cancer cells – cell-based, 24 h, human, pilot screen (AID 572); conditions: SK-BR-3 viability, CellTiter-Glo luminescence, at 10 µM, stronger effect = lower value;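 also: compound exposure lasted between 18 and 24 h rather than exactly 24 h; 100% = carrier-treated control wells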
[4] = HUVEC growth inhibition – cell-based, human, primary screen (AID 575;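 active = viability at or below 30% in both replicate assays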;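 also: 100% = median of untreated cell wells with 0.1% DMSO on each plate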); conditions: HUVEC proliferation, CellTiter-Glo luminescence, 72 h; at 10 µM; stronger effect = lower value
Outline: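 Test system: HUVEC primary cells. Quantity: 1250 endothelial cells in each well. Dosing: single-point 10 µM, DMSO 0.1% final. Incubation: 72 h treatment at 37 °C. Measured by: CTG luminescence. Control set: DMSO cell controls and MePR drug controls. Plate: collagen-coated 384-well format.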

[5] = H69AR cell proliferation blockers – human, duplicate replicates, primary screen (AID 580;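 active = viability at or under a set limit in both replicates, limit being median viability minus 3 SD, cut at about 48% in these data, passing the limit was not always enough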;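 also: 100% = mean luminescence of untreated wells and 0% = no signal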); conditions: H69AR lung tumor cells viability, ATP luminescence, 72 h; at 10 µM; stronger effect = lower value
[6] = MRP1 drug-resistance reversers in H69AR cells – cell-based, doxorubicin co-treatment, pilot screen (AID 601;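 active = viability loss from added drug above about 55%, and viability with drug at most 40%, in both replicates, limit read from the data, passing the limit was not always enough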); conditions: CellTiter-Glo, 72 h, at 10 µM; for differential viability (reversal): stronger effect = higher value
[7] = yeast transport mutant growth inhibition pilot in 384-well plates, post-Golgi transport modulator project (AID 636; in the data active = inhibition above about 31%); conditions: absorbance 615 nm, about 18 h, stronger effect = higher value
[8] = growth suppression of yeast trafficking mutant, preliminary HTS, modulators of trafficking downstream of Golgi apparatus project, 1536-format plate, OD 615 nm (AID 637; in the data active = inhibition above about 30%); conditions: yeast transport mutant growth, absorbance 615 nm, 18 h; stronger effect = higher value
[9] = H69AR cells + 2 uM doxorubicin, measured here: viability with 2 uM doxorubicin, stronger effect = lower value
[10] = H69AR cells, compound alone cytotoxicity

Row | SMILES | viability [1] [%] | Her2 level [2] | viability [3] | viability [4] | viability [5] | differential viability (reversal) ([6]; H69AR cells + 2 uM doxorubicin) | viability [6, 9] [%] | viability [6, 10] [%] | inhibition [7] | inhibition [8]
1 | CC1(C)Cc2cccc(OCC(O)CN3CCN(c4ccccn4)CC3)c2O1 (stereo not given) | 84 | 94% (inactive) | 84% (inactive) | 86.1% (inactive) | 70.3% (inactive) | -17.7% (inactive) | 88 | 70.3 | -3.38% (inactive) | -7.3% (inactive)
2 | Nc1sccc1C(=O)c1ccc(Cl)cc1 | 100 | 85% (inactive) | 100% (inactive) | 82.9% (inactive) | 90.2% (inactive) | 4.88% (inactive) | 85.3 | 90.2 | 0% (inactive) | -4.17% (inactive)
3 | CCc1cccc2c(=O)c(C(=O)NCCN3CCOCC3)c[nH]c12 | 104 | 113% (inactive) | 104% (inactive) | 102% (inactive) | 108% (inactive) | 18.2% (inactive) | 90 | 108 | -5.47% (inactive) | 1.29% (inactive)
4 | CC(C(=O)NC1CCCCCC1)N(c1ccccc1)S(C)(=O)=O (stereo not given) | 112 | 97.5% (inactive) | 112% (inactive) | 114% (inactive) | 109% (inactive) | 6.19% (inactive) | 103 | 109 | -2.24% (inactive) | 2.79% (inactive)
5 | O=C(Nc1ccccc1)c1ccc(NCC2CCCO2)c(S(=O)(=O)N2CCOCC2)c1 (stereo not given) | 87 | 95% (inactive) | 87% (inactive) | 102% (inactive) | 90% (inactive) | 4.29% (inactive) | 85.7 | 90 | -3.16% (inactive) | -5.87% (inactive)
6 | O=S(=O)(c1cccc(-c2nnco2)c1)N1CCCC1 | 100 | 116% (inactive) | 100% (inactive) | 114% (inactive) | 95.4% (inactive) | 2.63% (inactive) | 92.8 | 95.4 | -3.33% (inactive) | -7.42% (inactive)
7 | Cn1c(SCC(N)=O)nnc1C1CCN(C(=O)NCc2ccccc2)CC1 | 88 | 103% (inactive) | 88% (inactive) | 93.6% (inactive) | 88.3% (inactive) | 0.425% (inactive) | 87.8 | 88.3 | -3.55% (inactive) | -9.5% (inactive)
8 | CC(NC(=O)Nc1nccs1)(C(F)(F)F)C(F)(F)F | 102 | 83.5% (inactive) | 102% (inactive) | 103% (inactive) | 99.7% (inactive) | 3.42% (inactive) | 96.2 | 99.7 | -7.26% (inactive) | -6.51% (inactive)
9 | O=C1CC(N2CCN(c3cccc(C(F)(F)F)c3)CC2)C(=O)N1c1ccccc1 (stereo not given) | 93.5 | 112% (inactive) | 93.5% (inactive) | 92.3% (inactive) | 103% (inactive) | 13% (inactive) | 90 | 103 | -2.08% (inactive) | -12.7% (inactive)
10 | O=C(Nc1ccc(-c2noc(-c3cccs3)n2)cc1)c1cccnc1 | 74.5 | 93% (inactive) | 74.5% (inactive) | 54% (inactive) | 32.9% (active) | -46.6% (inactive) | 79.5 | 32.9 | -0.81% (inactive) | -8.69% (inactive)
11 | CCCOC(=O)c1ccc(-c2c(C)noc2-c2ccc(OC)cc2O)o1 | 98 | 74.5% (inactive) | 98% (inactive) | 46.3% (inactive) | 75.8% (inactive) | -10.3% (inactive) | 86 | 75.8 | -4.81% (inactive) | -9.33% (inactive)
12 | Cc1nc2ccc(NC(=O)N3CCOCC3)cc2s1 | 87.5 | 79.5% (inactive) | 87.5% (inactive) | 93.8% (inactive) | 89.8% (inactive) | 4.26% (inactive) | 85.6 | 89.8 | -4.34% (inactive) | -1.27% (inactive)
13 | Cc1ccc2[nH]c3c(N4CCOCC4)ncnc3c2c1 | 116 | 95% (inactive) | 116% (inactive) | 76.3% (inactive) | 85.5% (inactive) | -15.7% (inactive) | 101 | 85.5 | -3.68% (inactive) | 8.2% (inactive)
14 | C=CCn1c(COc2ccccc2)nnc1SCC(=O)C(C)(C)C | 78 | 107% (inactive) | 78% (inactive) | 102% (inactive) | 97.8% (inactive) | 5.13% (inactive) | 92.6 | 97.8 | -1.95% (inactive) | -4.67% (inactive)
15 | CC(=O)Nc1ccc(Cl)c(C(N)=O)c1 | 110 | 108% (inactive) | 110% (inactive) | 97.1% (inactive) | 95.3% (inactive) | 8.55% (inactive) | 86.8 | 95.3 | -3.68% (inactive) | 6.07% (inactive)
16 | O=C(Nc1ccc(N2C(=O)C3C4C=CC(C4)C3C2=O)cc1)Nc1cccnc1 (stereo not given) | 108 | 83% (inactive) | 108% (inactive) | 75.3% (inactive) | 86% (inactive) | -0.065% (inactive) | 86.1 | 86 | -3.29% (inactive) | -1.33% (inactive)
17 | CCn1c(C)c(CCC(=O)O)c(=O)n2nc(-c3ccccc3OC)cc12 | 91 | 104% (inactive) | 91% (inactive) | 100% (inactive) | 87.4% (inactive) | -1.22% (inactive) | 88.6 | 87.4 | -0.14% (inactive) | 23.6% (inactive)
18 | CC(C)COc1ccc(C2NC(=O)NC2=O)cc1 (stereo not given) | 85.5 | 106% (inactive) | 85.5% (inactive) | 96.3% (inactive) | 103% (inactive) | -0.53% (inactive) | 103 | 103 | -0.52% (inactive) | -8.67% (inactive)
19 | CC1(CC(=O)O)C(=O)N=C2C=CC=CN21 (stereo not given) | 93 | 87.5% (inactive) | 93% (inactive) | 97.9% (inactive) | 89.4% (inactive) | 5.18% (inactive) | 84.2 | 89.4 | -4.93% (inactive) | 0.16% (inactive)
20 | CCCOc1cccc(-c2nnc(N)s2)c1 | 102 | 121% (inactive) | 102% (inactive) | 87.4% (inactive) | 100% (inactive) | 21.6% (inactive) | 78.5 | 100 | -4.8% (inactive) | -5.56% (inactive)
21 | CCn1c(SCC(=O)c2ccc(OC)cc2)nnc1C(C)NC(=O)c1ccc(OC)cc1 (stereo not given) | 93 | 106% (inactive) | 93% (inactive) | 85.7% (inactive) | 88.2% (inactive) | -3.72% (inactive) | 91.9 | 88.2 | -1.2% (inactive) | -8.41% (inactive)
22 | COc1cccc(C(=O)OCn2nnc3ccccc3c2=O)c1 | 88 | 92.5% (inactive) | 88% (inactive) | 108% (inactive) | 114% (inactive) | 4.58% (inactive) | 109 | 114 | -0.13% (inactive) | 16.5% (inactive)
23 | CCOc1ccc(NC(=O)CSc2nnc(Cc3cccn3C)n2-c2ccc(OC)cc2)cc1 | 82 | 81% (inactive) | 82% (inactive) | 79.5% (inactive) | 90.6% (inactive) | -5.27% (inactive) | 95.9 | 90.6 | -1.49% (inactive) | -8.03% (inactive)
24 | CN1C(=O)CSc2ccc(NC(=O)N3CCN(c4ccccn4)CC3)cc21 | 102 | 88.5% (inactive) | 102% (inactive) | 58.2% (inactive) | 91.3% (inactive) | 12.2% (inactive) | 79.1 | 91.3 | -0.4% (inactive) | 3.61% (inactive)
25 | Cc1csc(SCC(=O)NC(=O)NCc2ccccc2)n1 | 108 | 90.5% (inactive) | 108% (inactive) | 103% (inactive) | 95.2% (inactive) | -0.125% (inactive) | 95.3 | 95.2 | -6.67% (inactive) | 2.3% (inactive)
26 | Cc1ccc2c(c1)NC(=O)C(CC(=O)NCCN(CC(C)C)CC(C)C)O2 (stereo not given) | 88 | 93% (inactive) | 88% (inactive) | 87.3% (inactive) | 91.6% (inactive) | 5.71% (inactive) | 85.8 | 91.6 | 2.13% (inactive) | -3.28% (inactive)
27 | CCn1cc(C(=O)Nc2cc3c(cc2NC(C)=O)OCCO3)c(=O)c2ccc(C)nc21 | 96.5 | 100% (inactive) | 96.5% (inactive) | 106% (inactive) | 91% (inactive) | -4.02% (inactive) | 95 | 91 | -6.13% (inactive) | 0.48% (inactive)
28 | CCOC(=O)CNS(=O)(=O)c1c(C)noc1C | 110 | 104% (inactive) | 110% (inactive) | 70.6% (inactive) | 107% (inactive) | 20.6% (inactive) | 86.2 | 107 | -4.47% (inactive) | 2.73% (inactive)
29 | COC(=O)c1ccc(-c2sc3nc(N4CCOCC4)c4c(c3c2N)CCCC4)o1 | 108 | 104% (inactive) | 108% (inactive) | 74.4% (inactive) | 91% (inactive) | -1.13% (inactive) | 92.2 | 91 | -4% (inactive) | 27.3% (inactive)
